From PubChem BioAssay
PHOSPHO1 block = PHOSPHO1 (human) inhibition | inhibition, % at 13.3 µM | 290,000 tested, 1.1% active | Q8TCT1 | recombinant PHOSPHO1, absorbance phosphatase assay; in the data active = inhibition above about 60%
Target sequence (Q8TCT1 whole entry, looked up): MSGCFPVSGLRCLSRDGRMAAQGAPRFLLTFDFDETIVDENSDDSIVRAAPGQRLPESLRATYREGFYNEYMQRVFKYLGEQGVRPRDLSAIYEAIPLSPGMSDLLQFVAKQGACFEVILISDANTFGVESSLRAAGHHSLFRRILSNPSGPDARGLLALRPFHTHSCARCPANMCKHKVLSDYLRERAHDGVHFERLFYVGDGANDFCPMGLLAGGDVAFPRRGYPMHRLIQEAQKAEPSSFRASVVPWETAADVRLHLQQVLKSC
Runt-SMMHC FRET = Runt domain-CBFb-SMMHC interaction inhibition; 220,000 tested, 0.74% active; inhibition, % at 20 µM; Cerulean-Runt/Venus-CBFb-SMMHC FRET ratio 530/480, 1 h; Q01196+Q13951;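 active = mean inhibition across duplicate retests at 20 µM reaching about 50%, limit read from the data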;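 also: 0% = DMSO wells and 100% = wells with excess untagged CBFb-SMMHC; inhibitors lower the FRET ratio by blocking Runt binding to CBFb-SMMHC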
Wee1 degr inh = inhibitors of human Wee1 degradation; 220,000 tested, 1.2% active; reporter increase, % at 5 µM; AID 1321; P30291; HeLa Luc-Wee1K328M stability, luciferase luminescence; 100% = proteasome inhibitor MG132 effect;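 active = activation above the mean of all tested compounds plus 3 SD, set per screening run, cut at about 8.8% in these data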;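 also: cells exposed to compound for 20 h before luminescence read; 0% = DMSO alone and 100% = MG132 at 30 µM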
RanGTP-Imp inh = disruptors of Ran-importin-beta complex formation – biochemical, FRET, CFP-Ran, YFP-importin-beta, homogeneous, primary screen; 300,000 tested, 1.1% active; cell-free CFP-Ran/YFP-importin-beta FRET ratio; AID 2216; inhibition, % (test concentration not listed);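 active = more than half of the replicate wells show a fall in the fluorescence ratio signal beyond about 16%, limit read from the data, passing the limit was not always enough; inconclusive = exactly half of the replicate wells pass the set limit; inactive = fewer than half of replicates pass the limit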;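 also: 0% = DMSO wells and 100% = Ran loaded with GDP instead of GTP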
HMGR II inh = blocks class II HMG-CoA reductase of Enterococcus faecalis; purified E. faecalis HMGR, NADPH absorbance 340 nm kinetic; inhibition, % at 10 µM; 190,000 tested, 0.41% active; AID 1066;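 active = inhibition above a set limit, the median over all tested compounds plus 3 SD, cut at about 9.5% in these data; inconclusive = no clear call, values can overlap the other calls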;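 also: enzyme runs in reverse so mevalonate oxidation gives rising NADPH absorbance; 0% = complete reaction with DMSO and 100% = background rate lacking mevalonate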
Runt-CBFb FRET = inhibitors of human RUNX1 Runt domain binding to CBFb; AID 1496; Cerulean-Runt/Venus-CBFb FRET ratio 530/480, 1 h; Q01196+Q13951; inhibition, % at 20 µM; 220,000 tested, 0.46% active;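 active = inhibition over about 50% at 20 µM in the single-dose screen, limit read from the data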;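 also: 0% = DMSO wells and 100% = excess unlabeled CBFb competitor control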
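System: Cerulean-labeled Runt domain protein | Quantity: 100 nM of each labeled protein | Schedule: 1 h compound exposure, room temperature | Detection: Fluorescence energy transfer, 422 nm excitation, 530/480 nm emission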
* hit, by the source's call; u = inconclusive; x = not tested or not shown. Most compounds without a hit are left out; they make up all but 3.4% or so of the library.

SMILES	PHOSPHO1 block	Runt-SMMHC FRET	Wee1 degr inh	RanGTP-Imp inh	HMGR II inh	Runt-CBFb FRET
NS(=O)(=O)c1ccc(NC(=O)COC(=O)COc2ccc3ccccc3c2)cc1	15	-1	-4	-3	1	-1
CCCCn1c(=NC(=O)c2ccco2)c(C(=O)OCC)cc2c(=O)n3ccccc3nc21	11	46	-2	-3	-5	10
COc1ccc(C(=O)Nc2ccccc2C(=O)Nc2ccncc2)cc1	63*	x	x	4	x	x
CN(CC(=O)Nc1ccc(S(N)(=O)=O)cc1)c1ccccc1	15	-6	-1	6	-2	0
Cc1cc(C(=O)N2CC=C(c3ccccc3)CC2)c2ccccc2n1	x	x	x	5	x	x
Nc1ccccc1N=c1ssnc1Cl	42	17	0	x	1	28
CC(=O)c1cccc(NC(=O)Nc2c(C)nn(C)c2C)c1	4	-1	-1	63*	0	0
CCc1ccc(NC(=S)/N=C(\N)Nc2nc(C)c3cc(CC)ccc3n2)cc1	16	1	-2	u	-3	3
Cc1ccc(O)c(Nc2c3ccccc3nc3ccccc23)c1	14	x	x	24*	x	x
COc1ccc(C)cc1S(=O)(=O)N(CC(=O)O)c1ccc(F)cc1	2	-3	6	-1	-2	3
CCN(CC)c1ccc(CNc2ccc3c(c2)ncn3C(C)(C)C)cc1	-9	x	x	-3	x	x
COc1ccc(-c2nnc(SCC(=O)N3CCN(c4ccccc4)CC3)o2)cc1OC	11	0	-2	-1	-3	1
Cc1cccc(-n2c(-c3ccoc3C)n[nH]c2=S)c1	9	24	-1	5	-1	0
CN(C(=O)C1CC1)C1CCS(=O)(=O)C1 (centres undefined)	x	x	x	3	x	x
CCC1=NN(C(=O)C(=O)Nc2ccccc2OC)C(O)(C(F)(F)F)C1 (centres undefined)	-90	4	0	6	-5	1
Nc1nc(CCl)nc(Nc2cccc3ccccc23)n1	29	2	7	2	x	2
COc1ccccc1-n1c(-c2ccccc2)c[nH]c1=S	37	54*	3	u	-4	21
Cc1cc(=O)oc2cc(NS(=O)(=O)c3ccc(F)cc3)ccc12	51	67*	-1	3	x	25
CCN1C(=O)[C@H]2[C@@H](c3ccc(-c4ccc(F)cc4)c(OC)c3)N[C@@](CC(C)C)(C(=O)OC)[C@H]2C1=O	x	x	x	1	x	x
COC(=O)c1ccc(COc2ccc(/C=N/Nc3cccc(C(=O)O)c3)cc2)cc1	68*	-136	0	-5	x	-70
O=C(O)c1ccc(NC(=S)NC2CCCCC2)cc1	-24	-6	9.6*	-1	2	3
O=C1c2ccccc2-c2nnc(-c3ccc(F)cc3)cc21	8	0	9.8*	-1	-1	1
O=C(Nc1ccc(Cl)cc1)c1ccc(CN2CCc3ccccc3C2)cc1	44	x	x	2	x	x
C=CC(=O)N=c1sc2ccccc2n1-c1ccccc1	16	3	-2	-1	-1	2
N=c1c(C(=O)NC2CCCC2)cc2c(=O)n3ccccc3nc2n1C1CCCC1	18	-21	-2	182*	-11	11
SMILES	PHOSPHO1 block	Runt-SMMHC FRET	Wee1 degr inh	RanGTP-Imp inh	HMGR II inh	Runt-CBFb FRET
CCc1cc2c(CN3CCN(CCO)CC3)cc(=O)oc2cc1O	11	62*	1	113*	3	70*
CCn1cc([N+](=O)[O-])c(=O)c2cc(F)c(N3CCOCC3)cc21	41	x	x	2	x	x
Cc1cc(C)nc(SCC(=O)NC2=NN=C(c3ccc(Br)cc3)CS2)n1	37	36	-1	38*	-1	x
CC(Oc1ccc(F)cc1F)C(=O)NNC(=S)NCC1CCCO1 (centres undefined)	-2	x	x	-3	x	x
COc1cc(S(=O)(=O)N2CCOCC2)ccc1NC(=O)CSc1nnc(N)s1	65*	-4	3	-3	-4	1
CCC(CC)C(=O)Nc1c2c(nn1-c1ccc(F)cc1)CS(=O)(=O)C2	11	x	x	-4	x	x
Cn1c(=O)c2c(-c3ccccc3)n(Cc3cccnc3)cc2n(C)c1=O	9	-2	1	u	-4	-2
O=C(Nc1nnc(COc2ccc(F)cc2)s1)c1cccs1	38	-5	5	-5	-3	2
CCOc1ccc(C2C(C#N)=C(N)Oc3cc(O)ccc32)cc1OCC (centres undefined)	-18	x	x	51*	x	x
c1ccc2c(c1)nc(N1CCOCC1)c1nnnn12	26	20	1	u	-1	12
COc1cccc(NC(=O)CNC(=O)N2CC(=O)Nc3ccccc32)c1	50	x	x	9	x	x
COc1ccc(CCN2C(=O)NC(NS(=O)(=O)c3ccc(N)cc3)(C(F)(F)F)C2=O)cc1OC (centres undefined)	5	-1	2	3	-8	0
CCOc1ccccc1-n1nnnc1SCC(=O)Nc1cc(C)on1	62*	0	2	2	1	-3
C=C(Cl)COc1ccc2c(CC)cc(=O)oc2c1	11	2	-1	x	-8	-2
COc1ccc(C[C@H]2c3cc(O)c(OC)cc3CC[N+]2(C)[O-])cc1O (some centres undefined)	31	1	x	0	x	4
Cc1cccc(C(=O)n2c(=S)nc3ccccn32)c1	85*	7	6	1	-2	29
Cn1c(SCc2cc(=O)n3cc(Br)ccc3n2)nnc1C1COc2ccccc2O1 (centres undefined)	73*	-3	0	1	-8	-2
O=C(COc1ccccc1)Nc1nccs1	8	-3	9.6*	2	-6	0
Cc1ccc(-n2c(N)c(-c3nc4ccccc4n3C)sc2=S)cc1	69*	0	0	28*	1	40
Cc1ccc(-n2cccc2C(=S)N=P(N(C)C)(N(C)C)N(C)C)cc1	67*	8	-2	-1	-5	11
O=C(NCCCn1ccnc1)/C(=C\c1ccc(Br)cc1)NC(=O)c1ccccc1F	32	x	x	2	x	x
Cn1c(=O)[nH]c(=O)c2c1nc(N1CCCC1)n2CCSc1nc2ccccc2[nH]1	26	-2	-1	x	-5	1
CSc1ccc(S(=O)(=O)N2c3ccccc3CC2C)cc1 (centres undefined)	25	x	x	-2	x	x
COCCCn1c(=N)c(C(=O)NC2CCCCC2)cc2c(=O)n3ccccc3nc21	-13	83*	2	192*	1	5
CCOC(=O)N1CCN(C(=O)CSc2nnc(-c3ccc(C)c(C)c3)o2)CC1	13	-3	-2	-2	1	0
CCN=C(NCC)SC1CC(=O)N(c2ccccc2)C1=O (centres undefined)	3	-1	-1	4	0	-3
N#CC1=C(N)Oc2cc(N)ccc2C1C1CCCCC1 (centres undefined)	2	82*	2	97*	0	50*
CCc1cc2c(CN3CCN(C)CC3)cc(=O)oc2cc1O	-8	57*	-2	114*	0	18
CCn1c(=N)c(C(=O)NC)cc2c(=O)n3cccc(C)c3nc21	28	58*	x	x	x	19
